Laboratory results taken from the array DNA melting data of Ke et al. (doi:10.1101/2024.01.08.574731).

Assays:
[1] = folding enthalpy; higher = less favourable; fluorescence melt of hairpins on a sequencing array, two-state fit; conditions: sodium 0.088 M
Method in brief: (§1)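 Folding enthalpy and melting temperature come from bootstrapped two-state fits to Cy3 fluorescence of library hairpins carrying annealed Cy3 and quencher oligos on a sequenced MiSeq flow cell. Imaging was done in 50 mM Na-HEPES pH 8.0, 25 mM NaCl, stepping by 2.5 °C up to 60 °C, and signals were normalised to pre-quench Cy3 and to control constructs. Results of four replicates were combined by inverse variance, and fitted temperatures were raised by 9.35 °C to match UV melts.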

[2] = melting temperature; fluorescence melt of hairpins on a sequencing array, two-state fit, raised by 9.35 °C to match UV melts; conditions: sodium 0.088 M
Method in brief: as §1

GGGCTCGAAAGAGAGCCC ((((((....)))..)))
folding enthalpy [1]: -35.3 kcal/mol | Tm [2]: 66.2 °C

GATCGTTGTGACGATC ((((((....))))))
folding enthalpy [1]: -41 kcal/mol | Tm [2]: 60.2 °C

GGCAACGAAAGTTTTGCC ((((((....)))..)))
folding enthalpy [1]: -26 kcal/mol | Tm [2]: 44.9 °C

GACGGCGAAAGCCCGGTC ((((((....)))..)))
folding enthalpy [1]: -13.2 kcal/mol | Tm [2]: 48.1 °C

GCACTGCCGAAAGGCTGC (((..(((....))))))
folding enthalpy [1]: -13.4 kcal/mol | Tm [2]: 44.5 °C

GGAGGGCGAAAGCCTCC (((.(((....))))))
folding enthalpy [1]: -18.7 kcal/mol | Tm [2]: 61.9 °C

GAGCGGGGAAACCCACTC (((.(((....))).)))
folding enthalpy [1]: -28.4 kcal/mol | Tm [2]: 46.2 °C

GGGATCCGAAAGGAACCC (((.(((....))).)))
folding enthalpy [1]: -46.3 kcal/mol | Tm [2]: 56.7 °C

GAATCCGAAAGGATTTTC ((((((....)))..)))
folding enthalpy [1]: -15.7 kcal/mol | Tm [2]: 48.9 °C

GCGTGGACACGC ((((....))))
folding enthalpy [1]: -25.5 kcal/mol | Tm [2]: 62 °C

GAGCACGAAAGTGATCTC ((((((....)))..)))
folding enthalpy [1]: -23.7 kcal/mol | Tm [2]: 57.1 °C

GCAGGTCCGAAAGGATGC (((..(((....))))))
folding enthalpy [1]: -16.6 kcal/mol | Tm [2]: 37.7 °C

GGCGGTCGAAAGACGCC (((.(((....))))))
folding enthalpy [1]: -28.6 kcal/mol | Tm [2]: 67.3 °C

GTGTCTCGAAAGAGTCAC (((.(((....))).)))
folding enthalpy [1]: -39.3 kcal/mol | Tm [2]: 49.4 °C

GATCAGTTACCTGATC ((((((....))))))
folding enthalpy [1]: -37 kcal/mol | Tm [2]: 50.9 °C

GCCAAGCGAAAGCCTCGC ((.(.((....)).).))
folding enthalpy [1]: -5.93 kcal/mol | Tm [2]: 23.1 °C

GTATCCGAAAGGATATAC ((((((....)))..)))
folding enthalpy [1]: -13.8 kcal/mol | Tm [2]: 44.8 °C

GATGACGAAAGTCTTATC ((((((....)))..)))
folding enthalpy [1]: -12.4 kcal/mol | Tm [2]: 25.5 °C

GAGAAACGAAAGTTACTC (((.(((....))).)))
folding enthalpy [1]: -28.9 kcal/mol | Tm [2]: 41.7 °C

GATCACCAAGTGATC ((((((...))))))
folding enthalpy [1]: -36.8 kcal/mol | Tm [2]: 52.5 °C

GATCTTTATAAAGATC ((((((....))))))
folding enthalpy [1]: -38.4 kcal/mol | Tm [2]: 45.5 °C

GGGAACGGAAACGTTTCC ((.((((....)))).))
folding enthalpy [1]: -35.2 kcal/mol | Tm [2]: 53.7 °C

GAAAGCCGAAAGGCCTTC (((.(((....))).)))
folding enthalpy [1]: -14.4 kcal/mol | Tm [2]: 41.4 °C

GCGTGGCGAAAGCCCCGC (((.(((....))).)))
folding enthalpy [1]: -29.3 kcal/mol | Tm [2]: 67.6 °C

GCGGGTGGCCGC ((((....))))
folding enthalpy [1]: -15.8 kcal/mol | Tm [2]: 62.1 °C

GTGACAGAAATGTCAC ((((((....))))))
folding enthalpy [1]: -35.7 kcal/mol | Tm [2]: 57.6 °C

GTATGTGGAAACATATGC (.((.((....)).)).)
folding enthalpy [1]: -24.1 kcal/mol | Tm [2]: 37.5 °C

GCTGTCGAAAGACTAGC ((((((....))).)))
folding enthalpy [1]: -24.4 kcal/mol | Tm [2]: 50.3 °C

GCACACGAAAGTGGTGC ((((((....))).)))
folding enthalpy [1]: -33 kcal/mol | Tm [2]: 59.6 °C

GCACGTTCGAAAGAATGC (((..(((....))))))
folding enthalpy [1]: -16.9 kcal/mol | Tm [2]: 29.6 °C

GACGCCGCGAAAGCGGTC (((..(((....))))))
folding enthalpy [1]: -6.05 kcal/mol | Tm [2]: 34.8 °C

GCGGTCAACCGC ((((....))))
folding enthalpy [1]: -28.6 kcal/mol | Tm [2]: 56 °C

GATCGTCCGGACGATC ((((((....))))))
folding enthalpy [1]: -52.6 kcal/mol | Tm [2]: 62.8 °C

GTTTGGGGAAACTCAAAC (((((.(....).)))))
folding enthalpy [1]: -31.7 kcal/mol | Tm [2]: 43.9 °C

GCGTACGAAAGTACCCGC ((((((....)))..)))
folding enthalpy [1]: -14.2 kcal/mol | Tm [2]: 40.2 °C

GGGGCGGCGAAAGCCCCC (((..(((....))))))
folding enthalpy [1]: -16.6 kcal/mol | Tm [2]: 64 °C

GACCGCGAAAGCGAGGTC ((((((....)))..)))
folding enthalpy [1]: -19.2 kcal/mol | Tm [2]: 56.6 °C

GTACCGTCGAAAGACTAC (((..(((....))))))
folding enthalpy [1]: -8.88 kcal/mol | Tm [2]: 25.7 °C

GGGCAAGGAAACTCGCCC ((((.((....)).))))
folding enthalpy [1]: -31.1 kcal/mol | Tm [2]: 50.7 °C

GCTAAAGGAAACCTTAGC (((((.(....).)))))
folding enthalpy [1]: -25.8 kcal/mol | Tm [2]: 37.1 °C

GTGCCGGGAAACTGGCGC (.(((.(....).))).)
folding enthalpy [1]: -30.4 kcal/mol | Tm [2]: 53.4 °C

GTTTCCGAAAGGAAAAC ((((((....))).)))
folding enthalpy [1]: -16.1 kcal/mol | Tm [2]: 45.1 °C

GATCGTCTGACGATC ((((((...))))))
folding enthalpy [1]: -51.7 kcal/mol | Tm [2]: 54 °C

GGTCGATCGAAAGATACC (((..(((....))))))
folding enthalpy [1]: -6.77 kcal/mol | Tm [2]: 26.2 °C

GAGATGGGAAACCATCCC (.(((((....))))).)
folding enthalpy [1]: -13.1 kcal/mol | Tm [2]: 38.7 °C

GGAAGAGGAAACTCCTCC (((.(((....))).)))
folding enthalpy [1]: -13.9 kcal/mol | Tm [2]: 28 °C
